Holding throughout (type): functional
One experiment has as its system L1210. In words: Effective dose that produced 50% inhibition of L1210 Leukemia cell growth in culture. The note with it: Mus musculus, read-out: ED50 (the source's name). Summed up: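 The value is the drug concentration in the culture medium that gave 50% inhibition of L1210 leukemia cell growth, relative to untreated controls, after a 48-h incubation. Results are mean ± standard error.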

The subject of experiment [1] is Mus musculus. Description: Percentage growth inhibition of mammary adenocarcinoma 16/C in B6C3F1 female mice at 40 mg/kg dose […]. To be noted: sc. Summed up:
(§1)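 C3H mammary adenocarcinoma 16/C, lung-passed in C3H female mice. Freshly harvested 2- to 4-mm3 fragments were implanted subcutaneously into 18- to 20-g B6C3F1 females on day 0, and the mice were randomized the next day. Drugs were dissolved in 0.2 M phosphate buffer and given ip once daily on days 1-9; controls received 0.2 mL buffer. Tumor weight was estimated from caliper length and width by […].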

Experiment [2] relates to Mus musculus. In words: Animals with palpable tumors on day 17 at 40 mg/kg by subcutaneous administration in B6C3F1 female mice; 6/6. The note with it: route intraperitoneal, in the assay text read “intraperitoneal administration” for “subcutaneous administration”. Summed up: as §1
The test system of experiment [3] is Mus musculus. Description: Change in weight on day 9 of mammary adenocarcinoma 16/C in B6C3F1 female mice at 40 mg/kg […]. Summed up:
as §1

For experiment [4], the system named is Mus musculus. In words: Change in weight on day 9 of mammary adenocarcinoma 16/C in B6C3F1 female mice at 80 mg/kg […]. Summed up: as §1
The test system of experiment [5] is Mus musculus. In words: Animals with palpable tumors on day 17 at 80 mg/kg by subcutaneous administration in B6C3F1 female mice; 6/6. The note with it: route intraperitoneal, in the assay text read “intraperitoneal administration” for “subcutaneous administration”. Summed up: as §1
Experiment [6] deals with Mus musculus. In words: Percentage growth inhibition of mammary adenocarcinoma 16/C in B6C3F1 female mice at 80 mg/kg dose […]. The note with it: sc. Summed up:
as §1

Experiment [7] concerns Mus musculus. Description: Tumor weight on day 17 of C3H mammary adenocarcinoma 16/C in B6C3F1 female mice at 40 mg/kg […]. Summed up:
as §1

Experiment [8] relates to Mus musculus. Description: Tumor weight on day 17 of C3H mammary adenocarcinoma 16/C in B6C3F1 female mice at 80 mg/kg by subcutaneous administration. The note with it: route intraperitoneal, in the assay text read “intraperitoneal administration” for “subcutaneous administration”. Summed up: as §1
Experiment [9] relates to Mus musculus. Description: Tumor weight of C3H mammary adenocarcinoma 16/C in B6C3F1 female mice at 100 mg/kg by subcutaneous administration on day 17. The note with it: route intraperitoneal, in the assay text read “intraperitoneal administration” for “subcutaneous administration”. Summed up: as §1
For experiment [10], the system named is Mus musculus. Description: Animals with palpable tumors on day 17 at the dose of 100 mg/kg by […] in 6 B6C3F1 female mice; 6/6 animals were with palpable tumors. Summed up:
as §1

In experiment [11] the test system is Mus musculus. In words: Animals with palpable tumors on day 17 at the dose of 50 mg/kg by […] in 6 B6C3F1 female mice; 6/6 animals were with palpable tumors. Summed up:
as §1

Experiment [12] concerns Mus musculus. Description: Change in weight of mammary adenocarcinoma 16/C in B6C3F1 female mice at 50 mg/kg […] on day 9. Summed up: as §1
Experiment [13] has as its system Mus musculus. Description: Percentage growth inhibition of mammary adenocarcinoma 16/C in B6C3F1 female mice at the dose of 100 mg/kg by subcutaneous administration. To be noted: ip, in the assay text read “intraperitoneal administration” for “subcutaneous administration”. Summed up: as §1
Experiment [14] concerns Mus musculus. In words: Change in weight of mammary adenocarcinoma 16/C in B6C3F1 female mice at 100 mg/kg […] on day 9. Summed up: as §1
The subject of experiment [15] is Mus musculus. In words: Tumor weight of C3H mammary adenocarcinoma 16/C in B6C3F1 female mice at 50 mg/kg by subcutaneous administration on day 17. To be noted: route intraperitoneal, in the assay text read “intraperitoneal administration” for “subcutaneous administration”. Summed up:
as §1

For experiment [16], the system named is Mus musculus. In words: Percentage growth inhibition of mammary adenocarcinoma 16/C in B6C3F1 female mice at the dose of 50 mg/kg by subcutaneous administration. The note with it: ip, in the assay text read “intraperitoneal administration” for “subcutaneous administration”. Summed up: as §1
Experiment [17] deals with Mus musculus. In words: Change in weight of mammary adenocarcinoma 16/C in B6C3F1 female mice by subcutaneous administration on day 9. Summed up: as §1
Experiment [18] deals with Mus musculus. In words: Animals with palpable tumors on day 17 after subcutaneous administration in 6 B6C3F1 female mice; 5/6 animals were with palpable tumors. To be noted: in the assay text read “intraperitoneal administration” for “subcutaneous administration”. Summed up:
as §1

For experiment [19], the species on record is Mus musculus. In words: Percentage growth inhibition of mammary adenocarcinoma 16/C in B6C3F1 female mice. Summed up: as §1
Experiment [20] has as its system Mus musculus. In words: Tumor weight of C3H mammary adenocarcinoma 16/C in B6C3F1 female mice at 80 mg/kg by subcutaneous administration on day 17. To be noted: route intraperitoneal, in the assay text read “intraperitoneal administration” for “subcutaneous administration”. Summed up:
as §1

Structures are written as SMILES.

By inhibition in vivo is commonly meant the share of the control response that was lost under treatment. Low values mean a weak effect, high ones a strong effect. For orientation: Inhibition means the share of the control response that was lost under treatment.

Consider `Nc1cc2c(ncn2[C@H]2C[C@H](O)[C@@H](CO)O2)c(O)n1`, for which the EC50 with L1210 was found to be 9 µM. In the experiment on Mus musculus [1], this compound showed an inhibition in vivo at 40 mg/kg of 25%. Also, the “Animals with palpable tumor” value in the experiment with Mus musculus [2] and in the experiment with Mus musculus [5] was 6 each time. Further, the results for the Delta weight in the experiment with Mus musculus [3] and with Mus musculus [4] were 0.58 and 1.2, respectively. Besides, in the experiment on Mus musculus [6], the inhibition in vivo at 80 mg/kg worked out at 69.7%. The Tumor weight in the experiment with Mus musculus [7] was 2.7 g; in the experiment with Mus musculus [8], 1.09 g.

Take `Nc1cc2ncn([C@H]3C[C@H](O)[C@@H](CO)O3)c2c(O)n1`: the EC50 with L1210 worked out at 950 µM. Moreover, the results for the Tumor weight with Mus musculus [9] and with Mus musculus [15] were 3.5 g and 2.95 g, respectively. Further, the “Animals with palpable tumor” value with Mus musculus [10] and in the experiment with Mus musculus [11] was 6 in each case. For the same compound, the Delta weight was 0.72 with Mus musculus [12] and 0.95 in the experiment with Mus musculus [14]. Also, the inhibition in vivo at 100 mg/kg in the experiment with Mus musculus [13] was 2.8%. In the experiment with Mus musculus [16], this compound came in with an inhibition in vivo at 50 mg/kg of 18.1%.

On to `Nc1cc2c(ncn2[C@@H]2O[C@H](CO)[C@@H](O)[C@H]2O)c(=O)[nH]1`, for which the EC50 in the experiment with L1210 is 7 µM.

As to `Nc1cc2ncn([C@@H]3O[C@H](CO)[C@@H](O)[C@H]3O)c2c(=O)[nH]1`, in the experiment with L1210, the EC50 came out at 750 µM.

With `Nc1cc2[nH]cnc2c(=O)[nH]1` [DEZAGUANINE], the EC50 in the experiment on L1210 was found to be 11 µM. The compound further yielded a Delta weight with Mus musculus [17] of 0.06. For the same compound, the “Animals with palpable tumor” value in the experiment on Mus musculus [18] is on record as 5. Also, in the experiment filed under Mus musculus [19], the Inhibition is 93.1%. Also, the Tumor weight in the experiment with Mus musculus [20] came to 0.25 g.
